From ChEMBL document CHEMBL1123670, “Inhibitors of cyclic AMP phosphodiesterase. 2. Structural variations of N-cyclohexyl-N-methyl-4-[(1,2,3,5-tetrahydro- 2-oxoimidazo[2,1-b]quinazolin-7-yl)-oxy]butyramide (RS-82856)” (J Med Chem, 1987)

Key:
[1] = Inhibition of ADP-induced platelet aggregation; assay type: functional
Method in brief: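 ADP-induced platelet aggregation. Read-out is the rate of change in percentage transmission of the primary aggregation phase after 5 min incubation. Each agent tested at five concentrations in triplicate, with experiments repeated at least twice using platelets from different donors. IC50 (μM) determined graphically.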

[2] = In vivo inhibition of cyclic AMP phosphodiesterase from rat heart; settings: in the assay text read “In vitro” for “In vivo”
Method in brief: (§1)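 Cyclic AMP phosphodiesterase prepared from human platelets (IC50, nM) or from rat or dog heart tissue (IC25, nM). Each agent tested at five inhibitor concentrations in triplicate. IC50/IC25 read graphically from the dose-response curve.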

Homo sapiens = organism: Homo sapiens; assay: Ratio of IC50 of inhibition of platelet aggregation to IC50 of inhibition of platelet PDE (Efficacy index); assay type: functional
Method in brief: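 Efficacy index is the IC50 for inhibition of ADP-induced platelet aggregation divided by the IC50 for human platelet PDE inhibition. Both IC50s come from graphical dose-response curves (five concentrations, triplicate).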

Phosphodiesterase 3 = Phosphodiesterase 3 (Homo sapiens, UniProt Q14432+Q13370); assay: In vitro inhibition of cyclic AMP phosphodiesterase from human platelets
[3] = target: Phosphodiesterase; PDE3 & PDE4 (Homo sapiens) (UniProt P27815+Q14432+Q08499+Q07343+Q13370+Q08493); assay: In vivo inhibition of cyclic AMP phosphodiesterase from dog heart; method in brief: as §1
[4] = Canis lupus familiaris; target entry is the homologue from another species; in the assay text read “In vitro” for “In vivo”
[5] = Canis lupus familiaris; in the assay text read “In vitro” for “In vivo”; target entry is the homologue from another species

| SMILES | IC50 [1] [nM] | IC50 (Phosphodiesterase 3) [nM] | IC25 [3, 4] [nM] | IC25 [3, 5] [nM] | IC25 [2] [nM] | Ratio (Homo sapiens) |
| --- | --- | --- | --- | --- | --- | --- |
| O=C1CN2Cc3cc(OCCCC(=O)N4CCCC5CCCCC54)ccc3N=C2N1 (configuration not stated) | 880 | 13.5 |  |  | 200 | 65 |
| CN(C(=O)CCCOc1ccc2c(c1)CN1C(=N2)NC(=O)C12CC2)C1CCCCC1 | 50000 | 760 |  | 3700 |  | 66 |
| CN(C(=O)OCCOc1ccc2c(c1)CN1CC(=O)NC1=N2)C1CCCCC1 | 1500 | 13 |  | 58 |  | 115 |
| CN(C(=O)CCCSc1ccc2c(c1)CN1CC(=O)NC1=N2)C1CCCCC1 | 25000 | 140 |  | 260 |  | 178 |
| CC(O)[C@H]1C(=O)NC2=Nc3ccc(OCCCC(=O)N(C)C4CCCCC4)cc3CN21 (some centres not stated) | 22000 | 1000 | 1700 |  |  | 22 |
| CC1c2cc(OCCCC(=O)N(C)C3CCCCC3)ccc2NC2=NC(=O)CN21 (configuration not stated) | 130 | 5.9 |  | 14 |  | 22 |
| CN(C(=O)CCCOc1ccc2c(c1)CN1CCC(=O)NC1=N2)C1CCCCC1 | 1900 | 130 | 100 |  |  | 14.6 |
| O=C1CN2Cc3cc(OCCCC(=O)N(C(CO)CO)C4CCCCC4)ccc3N=C2N1 | 82000 | 12 | 26 |  |  | 6833 |
| CN(C(=O)CCCOc1cccc2c1CN1CC(=O)NC1=N2)C1CCCCC1 | 60000 | 2000 |  | 1500 |  | 30 |
| O=C1CN2Cc3cc(OCCCC(=O)N(CCN4CCOCC4)C4CCCCC4)ccc3N=C2N1 | 1000 | 4.1 | 32 |  |  | 243 |
| CC[C@H]1C(=O)NC2=Nc3ccc(OCCCC(=O)N(C)C4CCCCC4)cc3CN21 | 8200 | 580 | 450 |  |  | 14 |
| O=C1CN2Cc3cc(OCCCc4nnnn4C4CCCCC4)ccc3N=C2N1 | 1000 | 4.5 |  | 18 |  | 222 |
| CN(C(=O)CCCOc1ccc2c(c1)CN1C(=N2)NC(=O)[C@H]1CO)C1CCCCC1 | 6900 | 18.5 | 72 |  |  | 373 |
| O=C1CN2Cc3cc(OCCCC(=O)N(CCCCCCO)C4CCCCC4)ccc3N=C2N1 | 4000 | 3.6 | 2 |  |  | 1111 |
| O=C1CN2Cc3cc(OCCCC(=O)N(Cc4ccccc4)Cc4ccccc4)ccc3N=C2N1 |  |  |  |  | 60 |  |
| CN(C(=O)CCCOc1ccc2c(c1)CN1C(=N2)NC(=O)C1(C)C)C1CCCCC1 | 4300 | 470 |  | 2400 |  | 9 |
| CN(C(=O)CCCOc1ccc2c(c1)CN1C(=O)CNC1=N2)C1CCCCC1 | 120000 | 15000 |  | 1600 |  | 8 |
| CN(C(=O)CCCOc1ccc2c(c1Cl)CN1CC(=O)NC1=N2)C1CCCCC1 | 1100 | 14 | 100 |  |  | 79 |
| CN(C(=O)CCCCc1ccc2c(c1)CN1CC(=O)NC1=N2)C1CCCCC1 | 6600 | 200 |  | 220 |  | 33 |
| C[C@H]1C(=O)NC2=Nc3ccc(OCCCC(=O)N(C)C4CCCCC4)cc3CN21 | 470 | 26 | 78 |  |  | 18 |

Further lines, with some results ahead:

| IC50 [1] [nM] | IC50 (Phosphodiesterase 3) [nM] | IC25 [3, 4] [nM] | IC25 [3, 5] [nM] | SMILES | IC25 [2] [nM] | Ratio (Homo sapiens) |
| --- | --- | --- | --- | --- | --- | --- |
| 82000 | 340 |  |  | O=C1CN2Cc3cc(OCCCC(=O)N4CCCC4)ccc3N=C2N1 | 1700 | 241 |
| 9200 | 15 |  |  | CN(C(=O)CCCOc1ccc2c(c1)CN1CC(=O)NC1=N2)C(c1ccccc1)c1ccccc1 | 60 | 613 |
| 14500 | 260 |  |  | O=C1CN2Cc3cc(OCCCC(=O)N4CCCCC4)ccc3N=C2N1 | 1500 | 56 |
| 980 | 26 |  |  | CN(Cc1ccccc1)C(=O)CCCOc1ccc2c(c1)CN1CC(=O)NC1=N2 | 240 | 38 |
| 860 | 4.6 |  |  | CN(C(=O)CCCCOc1ccc2c(c1)CN1CC(=O)NC1=N2)C1CCCCC1 | 22 | 187 |
| 1600 | 240 | 440 |  | CCOC(=O)CCCOc1ccc2c(c1)CN1CC(=O)NC1=N2 |  | 6.7 |
| 180 | 1.5 | 5.2 |  | CCN(C(=O)CCCOc1ccc2c(c1)CN1CC(=O)NC1=N2)C1CCCCC1 |  | 120 |
| 47000 | 690 | 380 |  | NC(=O)CCCOc1ccc2c(c1)CN1CC(=O)NC1=N2 |  | 68 |
| 1050 | 10 |  |  | O=C1CN2Cc3cc(OCCCC(=O)N4CCCc5ccccc54)ccc3N=C2N1 | 160 | 105 |
| 53000 | 1600 |  |  | O=C1CN2Cc3cc(OCCCC(=O)N4CCOCC4)ccc3N=C2N1 | 7000 | 33 |
| 10000 | 72 |  | 180 | O=C1CN2Cc3cc(OCCCC(=O)NC4CCCCC4)ccc3N=C2N1 |  | 139 |
| 5200 | 5 |  |  | O=C(O)CN(C(=O)CCCOc1ccc2c(c1)CN1CC(=O)NC1=N2)C1CCCCC1 | 100 | 1040 |
| 4600 | 16 |  |  | CN(C(=O)CCCCCCOc1ccc2c(c1)CN1CC(=O)NC1=N2)C1CCCCC1 | 45 | 287 |
| 1450 | 48 | 25 |  | CN(C(=O)CCCOc1ccc2c(c1)CN1CC(=O)NC1=N2)C1CCCC1 |  | 30 |
| 25000 | 120 | 290 |  | CN(C(=O)CCCOc1ccc2c(c1)CN1CC(=O)NC1=N2)C1CCC(O)CC1 (configuration not stated) |  | 208 |
| 1900 | 12 |  |  | CN(C(=O)CCCCCOc1ccc2c(c1)CN1CC(=O)NC1=N2)C1CCCCC1 | 21 | 158 |
| 105 | 1.3 |  | < 10 | COCCN(C(=O)CCCOc1ccc2c(c1)CN1CC(=O)NC1=N2)C1CCCCC1 |  | 81 |
| 190 | 2.2 |  | 1.6 | CN(C(=O)CCCOc1ccc2c(c1)CN1CC(=O)NC1=N2)C1CCCCCCC1 |  | 86 |
| 20000 | 11 | 100 |  | NC(=O)CN(C(=O)CCCOc1ccc2c(c1)CN1CC(=O)NC1=N2)C1CCCCC1 |  | 1818 |
| 3400 | 18 |  | 43 | O=C1CN2Cc3cc(OCCCC(=O)OC4CCCCC4)ccc3N=C2N1 |  | 168 |
